Test results: ChEMBL document CHEMBL1150377, “Design of antiangiogenic hypoxic cell radiosensitizers: 2-nitroimidazoles containing a 2-aminomethylene-4-cyclopentene-1,3-dione moiety” (Bioorg Med Chem, 2008)

Key:
[1] = target: Epidermal growth factor receptor (Homo sapiens, UniProt P00533); test: Inhibition of human A431 cell EGFRK assessed as 32P phosphorylation by scintillation counter; type: cell-based; details: a-431
Outline: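 Solubilized A431 cell lysate, debris removed, incubated with or without EGF for 30 min at 25 °C. Reaction started with [γ-³²P]ATP, 10 min at 0 °C. After stopping and washing, receptor phosphorylation measured as ³²P by scintillation counting.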

[2] = Radiosensitizing activity in mouse EMT6/KU cells assessed as enhancement ratio reducing surviving fraction of cells at […] after 5 to 7 days; type: functional
Outline: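 They were then irradiated with 6 MV X-rays at 2.0 Gy/min, replated, and scored for colonies after 5–7 days. Survival curves were least-squares fitted. ER is the ratio of radiation doses giving 1% survival.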

Gallus gallus = species: Gallus gallus; test: Antiangiogenic activity in chick embryo chorioallantoic membrane assessed as number of eggs showing 3 mm avascular zone at 100 ug relative to control; type: functional, tissue-based
Outline: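 Chick CAM assay on 4-day-old embryos in shell; 10 µL sample in 1% methyl cellulose/0.9% NaCl applied inside a ring on the CAM, 48 h at 37.6 °C, then fat emulsion injected to show vessels. Six eggs per group, repeated more than three times. Inhibition (%) = eggs with ≥3 mm avascular zone around ring / eggs in group ×100.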

[3] = target: Matrix metalloproteinase-9 (Bos taurus, UniProt P52176); test: Inhibition of bovine arterial endothelial cell MMP9; type: cell-based
[4] = target: 72 kDa type IV collagenase (Homo sapiens, UniProt P08253); test: Inhibition of human bowes melanoma cell MMP2
[5] = target: Vascular endothelial growth factor receptor 1 (Homo sapiens, UniProt P17948); test: Inhibition of Flt1 expressed in mouse NIH3T3 cells by autoradiography; type: cell-based
[6] = Radiosensitizing activity in mouse EMT6/KU cells assessed as enhancement ratio reducing surviving fraction of cells at 1 mM after 5 to 7 days; type: functional
Outline: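 EMT6/KU cells at 2×10⁶ cells/mL in drug-containing MEM in glass tubes, made hypoxic with 95% N₂/5% CO₂ for 60 min. Irradiated with 6 MV X-rays at 2.0 Gy/min, then plated. After 5–7 days replated for colony formation. Survival curves fitted by least squares; ER = ratio of radiation doses giving 1% survival.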

Chain of Epidermal growth factor receptor (P00533 whole entry): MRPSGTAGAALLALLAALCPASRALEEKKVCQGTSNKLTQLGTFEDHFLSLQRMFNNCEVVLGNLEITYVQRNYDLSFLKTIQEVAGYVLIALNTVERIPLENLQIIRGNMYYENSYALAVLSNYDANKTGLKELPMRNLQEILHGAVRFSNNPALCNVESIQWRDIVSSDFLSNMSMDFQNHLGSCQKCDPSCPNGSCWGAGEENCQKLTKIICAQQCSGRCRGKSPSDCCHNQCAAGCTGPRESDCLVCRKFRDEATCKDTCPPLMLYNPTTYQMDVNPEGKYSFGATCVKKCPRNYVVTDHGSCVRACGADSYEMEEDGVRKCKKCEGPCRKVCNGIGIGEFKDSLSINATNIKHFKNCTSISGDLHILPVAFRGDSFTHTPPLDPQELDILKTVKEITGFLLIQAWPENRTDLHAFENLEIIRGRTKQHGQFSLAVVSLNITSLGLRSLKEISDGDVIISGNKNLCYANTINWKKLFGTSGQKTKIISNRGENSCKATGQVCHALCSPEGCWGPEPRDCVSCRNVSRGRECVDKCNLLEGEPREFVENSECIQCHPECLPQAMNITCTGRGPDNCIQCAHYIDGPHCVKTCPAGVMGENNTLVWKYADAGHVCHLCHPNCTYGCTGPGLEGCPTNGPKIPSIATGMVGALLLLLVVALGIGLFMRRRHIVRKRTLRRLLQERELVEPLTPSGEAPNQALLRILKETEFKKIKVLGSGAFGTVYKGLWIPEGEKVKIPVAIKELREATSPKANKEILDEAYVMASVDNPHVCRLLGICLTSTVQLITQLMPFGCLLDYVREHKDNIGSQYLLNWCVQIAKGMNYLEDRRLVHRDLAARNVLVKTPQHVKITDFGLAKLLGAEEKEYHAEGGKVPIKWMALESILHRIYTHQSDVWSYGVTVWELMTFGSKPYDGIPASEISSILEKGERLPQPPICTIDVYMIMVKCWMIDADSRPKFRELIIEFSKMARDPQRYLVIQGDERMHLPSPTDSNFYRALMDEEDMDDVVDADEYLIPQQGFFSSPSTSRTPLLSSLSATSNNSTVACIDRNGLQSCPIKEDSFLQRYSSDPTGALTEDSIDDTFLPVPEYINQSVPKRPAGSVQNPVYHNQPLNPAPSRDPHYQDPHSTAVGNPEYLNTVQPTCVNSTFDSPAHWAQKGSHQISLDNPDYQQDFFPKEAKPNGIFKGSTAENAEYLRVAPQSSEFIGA
Chain of Matrix metalloproteinase-9 (P52176 whole entry): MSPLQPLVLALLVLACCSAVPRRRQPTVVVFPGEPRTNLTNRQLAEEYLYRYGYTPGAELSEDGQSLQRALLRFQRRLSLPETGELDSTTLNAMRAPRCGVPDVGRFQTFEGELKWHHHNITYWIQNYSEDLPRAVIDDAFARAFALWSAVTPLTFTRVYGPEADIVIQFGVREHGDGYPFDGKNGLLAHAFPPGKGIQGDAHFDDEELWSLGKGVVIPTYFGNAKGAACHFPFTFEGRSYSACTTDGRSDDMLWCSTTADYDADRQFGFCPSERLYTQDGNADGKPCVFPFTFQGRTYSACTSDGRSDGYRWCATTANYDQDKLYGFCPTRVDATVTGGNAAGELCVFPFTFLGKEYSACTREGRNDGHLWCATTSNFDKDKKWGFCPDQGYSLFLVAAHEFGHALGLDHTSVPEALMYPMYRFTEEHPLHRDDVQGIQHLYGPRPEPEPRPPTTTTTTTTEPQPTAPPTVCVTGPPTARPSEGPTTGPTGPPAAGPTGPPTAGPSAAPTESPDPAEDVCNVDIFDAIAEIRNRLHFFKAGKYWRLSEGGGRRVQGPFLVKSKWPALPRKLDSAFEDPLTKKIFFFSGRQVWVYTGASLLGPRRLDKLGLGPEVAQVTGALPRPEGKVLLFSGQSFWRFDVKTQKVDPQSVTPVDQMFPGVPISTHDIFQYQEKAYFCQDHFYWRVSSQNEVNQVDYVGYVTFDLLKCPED
Chain of 72 kDa type IV collagenase (P08253 whole entry): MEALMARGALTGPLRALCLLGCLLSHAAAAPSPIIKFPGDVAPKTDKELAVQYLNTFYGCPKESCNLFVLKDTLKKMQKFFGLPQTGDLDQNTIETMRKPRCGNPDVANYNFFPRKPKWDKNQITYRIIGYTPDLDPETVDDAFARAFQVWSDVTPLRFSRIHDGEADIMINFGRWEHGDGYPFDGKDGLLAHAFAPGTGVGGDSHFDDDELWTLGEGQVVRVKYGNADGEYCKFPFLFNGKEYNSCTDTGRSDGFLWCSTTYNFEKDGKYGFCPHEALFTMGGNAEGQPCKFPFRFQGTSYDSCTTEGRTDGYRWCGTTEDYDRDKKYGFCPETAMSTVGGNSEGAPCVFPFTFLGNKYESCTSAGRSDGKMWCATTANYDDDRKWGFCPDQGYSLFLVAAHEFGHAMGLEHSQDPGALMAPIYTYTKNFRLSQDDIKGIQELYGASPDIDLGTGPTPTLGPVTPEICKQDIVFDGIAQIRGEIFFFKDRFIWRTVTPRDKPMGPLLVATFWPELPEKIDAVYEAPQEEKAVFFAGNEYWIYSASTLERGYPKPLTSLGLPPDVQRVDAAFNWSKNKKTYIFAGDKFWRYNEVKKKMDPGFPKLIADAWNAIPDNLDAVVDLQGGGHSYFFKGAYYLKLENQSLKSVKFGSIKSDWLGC
Chain of Vascular endothelial growth factor receptor 1 (P17948 whole entry): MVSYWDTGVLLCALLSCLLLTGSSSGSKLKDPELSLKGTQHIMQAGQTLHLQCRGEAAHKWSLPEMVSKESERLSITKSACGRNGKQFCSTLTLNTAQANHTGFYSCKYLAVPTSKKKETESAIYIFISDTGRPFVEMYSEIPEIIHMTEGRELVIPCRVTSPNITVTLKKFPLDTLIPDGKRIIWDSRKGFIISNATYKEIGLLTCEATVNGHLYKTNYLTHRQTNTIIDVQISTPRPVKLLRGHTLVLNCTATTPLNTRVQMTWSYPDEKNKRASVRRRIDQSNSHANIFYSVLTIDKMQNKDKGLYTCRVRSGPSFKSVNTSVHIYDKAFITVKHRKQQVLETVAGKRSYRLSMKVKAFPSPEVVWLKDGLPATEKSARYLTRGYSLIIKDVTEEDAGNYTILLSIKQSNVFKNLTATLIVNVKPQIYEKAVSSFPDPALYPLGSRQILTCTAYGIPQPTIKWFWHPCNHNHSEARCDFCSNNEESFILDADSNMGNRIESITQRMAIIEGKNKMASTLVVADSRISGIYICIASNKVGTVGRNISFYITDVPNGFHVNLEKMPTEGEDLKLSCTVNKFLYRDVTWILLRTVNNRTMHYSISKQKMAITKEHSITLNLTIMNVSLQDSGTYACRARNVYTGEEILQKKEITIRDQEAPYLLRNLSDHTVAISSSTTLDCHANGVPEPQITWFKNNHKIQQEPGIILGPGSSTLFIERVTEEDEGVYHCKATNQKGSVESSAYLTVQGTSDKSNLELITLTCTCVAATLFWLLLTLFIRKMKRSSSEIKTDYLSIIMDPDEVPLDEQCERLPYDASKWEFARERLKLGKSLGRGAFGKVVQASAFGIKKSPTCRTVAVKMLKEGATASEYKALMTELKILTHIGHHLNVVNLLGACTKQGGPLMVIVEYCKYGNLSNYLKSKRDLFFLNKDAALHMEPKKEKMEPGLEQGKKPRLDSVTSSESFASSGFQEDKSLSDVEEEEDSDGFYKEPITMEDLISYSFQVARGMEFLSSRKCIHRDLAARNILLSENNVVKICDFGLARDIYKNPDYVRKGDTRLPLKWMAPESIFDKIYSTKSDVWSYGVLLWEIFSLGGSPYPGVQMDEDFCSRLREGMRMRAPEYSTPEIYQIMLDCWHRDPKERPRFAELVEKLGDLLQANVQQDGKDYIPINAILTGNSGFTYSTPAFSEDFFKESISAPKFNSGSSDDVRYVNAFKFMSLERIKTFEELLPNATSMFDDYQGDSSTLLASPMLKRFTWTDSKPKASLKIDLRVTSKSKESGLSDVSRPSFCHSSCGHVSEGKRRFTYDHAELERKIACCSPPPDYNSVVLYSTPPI

Row | SMILES | IC50 [1] [µM⁻¹] | Ratio [2] | inhibition (Gallus gallus) [%] | IC50 [3] [µM⁻¹] | IC50 [4] [µM⁻¹] | IC50 [5] [µM⁻¹] | Ratio [6]
1 | COC[C@H](Cn1ccnc1[N+](=O)[O-])OC(=O)c1ccc(NC=C2C(=O)C=CC2=O)cc1 | 23 |  |  |  |  |  | 
2 | COC[C@@H](Cn1ccnc1[N+](=O)[O-])OC(=O)c1ccc(NC(=O)C(F)(F)F)cc1 |  | 2.02 | 43 | > 240 | > 240 |  | 
3 | CC(C)(C)c1ccc(OC[C@H](Cn2ccnc2[N+](=O)[O-])OC(=O)c2ccc(NC=C3C(=O)C=CC3=O)cc2)cc1 | 18.4 |  |  | 103 | 183 | 184 | 
4 | COC[C@@H](Cn1ccnc1[N+](=O)[O-])OC(=O)c1ccc(NC=C2C(=O)C=CC2=O)cc1 |  |  |  | 53 | 24 | 23.4 | 
5 | COC[C@H](Cn1ccnc1[N+](=O)[O-])OC(=O)c1ccc(NC(=O)C(F)(F)F)cc1 |  | 1.84 | 83 | > 240 | > 240 |  | 
6 | CC(C)(C)c1ccc(OC[C@@H](Cn2ccnc2[N+](=O)[O-])OC(=O)c2ccc(NC=C3C(=O)C=CC3=O)cc2)cc1 | 1.8 |  |  | 67 |  | 18.4 | 
7 | O=C(Cn1ccnc1[N+](=O)[O-])NCCO [ETANIDAZOLE] |  |  |  |  |  |  | 1.72
